Assay results from ChEMBL document CHEMBL4308898, “Synthesis and biological evaluation of arylpiperazine derivatives as potential anti-prostate cancer agents” (Bioorg Med Chem, 2019).
The source made the active and inactive calls. The calls are words filed in the database; no cut-off is given here.

What was measured:
[1] = test system: PC-3; assay: Antiproliferative activity against human PC3 cells after 24 hrs by CCK-8 assay; type: functional, cell-based; conditions: PC-3, 24 h
Outline: (§1)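 Media with 10% FBS plus penicillin/streptomycin: RPMI1640 (DU145), F12 (LNCaP), DMEM (PC-3). Log-phase cells seeded at 1 × 10^5 cells/mL and grown 24 h at 37 °C, 5% CO2, then given various compound concentrations for 24 h. CCK-8 added for 1 h, absorbance read at 450 nm. Inhibition = (1 − OD treated/OD control) × 100%. IC50 from linear regression; three independent experiments.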

[2] = test system: DU-145; assay: Antiproliferative activity against human DU145 cells after 24 hrs by CCK-8 assay; type: functional, cell-based; conditions: DU-145, 24 h; outline: as §1
[3] = test system: LNCaP; assay: Antiproliferative activity against human LNCAP cells after 24 hrs by CCK-8 assay; type: functional, cell-based; outline: as §1
[4] = test system: RWPE-1; assay: Antiproliferative activity against human RWPE1 cells after 24 hrs by CCK-8 assay; type: cell-based; conditions: RWPE-1, 24 h
Outline: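 RWPE-1 grown in DMEM with 10% FBS, penicillin 100 U/mL and streptomycin 0.1 mg/mL at 37 °C, 5% CO2. Log-phase cells seeded at 1 × 10^5 cells/mL, cultured 24 h, then exposed to various compound concentrations for 24 h. CCK-8 added, 1 h at 37 °C, absorbance read at 450 nm. Inhibition = (1 − OD treated/OD control) × 100%. IC50 by linear regression of concentration-response curves. Three independent experiments.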

[5] = molecular target: T1, Androgen receptor (Homo sapiens) (UniProt P10275); conditions: at 10 µM
T1 sequence (whole entry): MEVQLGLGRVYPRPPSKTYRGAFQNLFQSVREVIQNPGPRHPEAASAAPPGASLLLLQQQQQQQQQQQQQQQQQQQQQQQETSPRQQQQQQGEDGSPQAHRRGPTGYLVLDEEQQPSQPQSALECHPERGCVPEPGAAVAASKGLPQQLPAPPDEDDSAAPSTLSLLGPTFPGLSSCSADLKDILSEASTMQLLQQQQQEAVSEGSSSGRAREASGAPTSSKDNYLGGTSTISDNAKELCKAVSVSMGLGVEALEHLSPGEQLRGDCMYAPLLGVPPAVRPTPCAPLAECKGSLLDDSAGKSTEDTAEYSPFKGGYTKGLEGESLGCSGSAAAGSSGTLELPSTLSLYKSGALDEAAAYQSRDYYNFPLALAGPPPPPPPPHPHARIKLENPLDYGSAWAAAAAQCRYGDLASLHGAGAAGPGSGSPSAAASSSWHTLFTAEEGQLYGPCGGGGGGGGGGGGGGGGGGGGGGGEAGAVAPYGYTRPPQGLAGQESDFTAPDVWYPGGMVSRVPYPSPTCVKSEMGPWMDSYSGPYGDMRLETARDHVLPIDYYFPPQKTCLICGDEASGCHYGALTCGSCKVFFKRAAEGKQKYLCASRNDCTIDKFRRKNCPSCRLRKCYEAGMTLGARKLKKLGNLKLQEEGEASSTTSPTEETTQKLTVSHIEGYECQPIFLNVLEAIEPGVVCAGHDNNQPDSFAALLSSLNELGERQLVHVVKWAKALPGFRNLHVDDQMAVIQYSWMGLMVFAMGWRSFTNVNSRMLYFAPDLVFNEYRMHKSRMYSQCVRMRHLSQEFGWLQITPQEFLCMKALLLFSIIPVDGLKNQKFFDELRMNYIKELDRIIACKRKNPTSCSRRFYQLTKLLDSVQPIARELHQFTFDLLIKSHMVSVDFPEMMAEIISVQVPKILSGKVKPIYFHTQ

[6] = molecular target: T2, Androgen receptor (Rattus norvegicus, UniProt P15207); assay: Displacement of fluormone-AL Green from His-tagged/GST-fused recombinant rat androgen receptor LBD expressed in insect cells measured after 4 hrs by fluorescence polarization assay
T2 sequence (P15207 whole entry): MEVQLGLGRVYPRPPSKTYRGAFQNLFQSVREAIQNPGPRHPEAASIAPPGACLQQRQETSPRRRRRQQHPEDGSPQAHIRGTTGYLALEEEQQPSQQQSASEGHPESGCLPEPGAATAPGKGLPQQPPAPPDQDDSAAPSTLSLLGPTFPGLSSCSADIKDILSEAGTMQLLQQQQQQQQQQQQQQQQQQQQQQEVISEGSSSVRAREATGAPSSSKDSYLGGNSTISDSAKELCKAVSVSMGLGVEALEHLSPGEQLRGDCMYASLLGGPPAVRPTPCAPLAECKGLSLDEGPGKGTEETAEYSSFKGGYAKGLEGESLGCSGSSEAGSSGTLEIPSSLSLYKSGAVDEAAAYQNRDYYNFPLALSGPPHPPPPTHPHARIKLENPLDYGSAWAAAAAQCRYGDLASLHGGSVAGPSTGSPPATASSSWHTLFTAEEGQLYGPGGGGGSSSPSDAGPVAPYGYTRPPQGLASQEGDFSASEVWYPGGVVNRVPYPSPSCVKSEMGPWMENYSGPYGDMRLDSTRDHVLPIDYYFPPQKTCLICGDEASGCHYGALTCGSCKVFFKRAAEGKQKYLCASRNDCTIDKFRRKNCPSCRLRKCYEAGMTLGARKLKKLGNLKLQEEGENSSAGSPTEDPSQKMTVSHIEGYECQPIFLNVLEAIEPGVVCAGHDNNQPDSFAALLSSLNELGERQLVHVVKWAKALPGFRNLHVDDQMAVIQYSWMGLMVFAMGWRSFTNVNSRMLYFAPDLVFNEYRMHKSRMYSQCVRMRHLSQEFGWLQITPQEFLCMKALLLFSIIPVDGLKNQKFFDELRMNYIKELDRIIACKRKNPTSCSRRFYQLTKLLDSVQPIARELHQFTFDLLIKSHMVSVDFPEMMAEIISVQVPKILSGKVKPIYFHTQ

SMILES | IC50 [1] [µM] | IC50 [2] [µM] | IC50 [3] [µM] | IC50 [4] [µM] | inhibition [5] | IC50 [6] [µM]
c1ccc(N2CCN(Cc3ccc(CCOc4cccc5ccccc45)cc3)CC2)cc1 | 4.72 | 16 | 8.92 | 12.2 | 32.5% | –
CC(C)c1ccc(OCCc2ccc(CN3CCN(c4ccccc4)CC3)cc2)cc1 | > 50 | 6.4 | > 50 | > 50 | 40.2% | –
FC(F)(F)c1ccc(OCCc2ccc(CN3CCN(c4ccccc4)CC3)cc2)cc1 | 4.96 | 4.81 | 8.76 | 13.2 | 48.2% | 4.03
Fc1ccccc1OCCc1ccc(CN2CCN(c3ccccc3)CC2)cc1 | 48.8 | 7.21 | 17.8 | 19.7 | – | –
Brc1ccc(OCCc2ccc(CN3CCN(c4ccccc4)CC3)cc2)cc1 | 6.69 | 10.1 | 13.5 | 15.7 | – | –
c1ccc(N2CCN(Cc3ccc(CCOc4cccc5c4CCCC5)cc3)CC2)cc1 | 17.7 | 12.2 | 19.3 | 27.8 | – | –
CCOc1ccc(OCCc2ccc(CN3CCN(c4ccccc4)CC3)cc2)cc1 | > 50 | 14.2 | > 50 | > 50 | – | –
Clc1ccc(OCCc2ccc(CN3CCN(c4ccccc4)CC3)cc2)cc1Cl | 23 | 5.36 | 19.8 | > 50 | 41.1% | –
Brc1ccccc1OCCc1ccc(CN2CCN(c3ccccc3)CC2)cc1 | > 50 | 11.6 | 41.9 | > 50 | – | –
Clc1ccc(OCCc2ccc(CN3CCN(c4ccccc4)CC3)cc2)cc1 | 3.59 | 9.2 | 8.64 | 4.76 | 32.4% | –
Cc1cc(C)cc(OCCc2ccc(CN3CCN(c4ccccc4)CC3)cc2)c1 | 2.99 | 3.44 | 7.43 | 4.86 | 16.7% | –
c1ccc(OCCc2ccc(CN3CCN(c4ccccc4)CC3)cc2)cc1 | 8.2 | 9.82 | 6.67 | > 50 | 40.6% | –
Clc1cc(Cl)cc(OCCc2ccc(CN3CCN(c4ccccc4)CC3)cc2)c1 | 10.1 | 13.2 | 19.4 | 47.2 | – | –
Cc1ccc(OCCc2ccc(CN3CCN(c4ccccc4)CC3)cc2)cc1C | 6.72 | 15.6 | 17.6 | 12.3 | – | –
COc1ccc(OCCc2ccc(CN3CCN(c4ccccc4)CC3)cc2)cc1 | 8.95 | 9.79 | 7.46 | > 50 | 67.1% | 1.15
Clc1ccccc1OCCc1ccc(CN2CCN(c3ccccc3)CC2)cc1 | > 50 | 38.6 | > 50 | > 50 | – | –
CC(C)(C)NC(=O)[C@H]1CC[C@H]2[C@@H]3CC[C@H]4NC(=O)C=C[C@]4(C)[C@H]3CC[C@]12C [FINASTERIDE] | – | 14.5 | 13.5 | – | – | –
N#Cc1ccc(OCCc2ccc(CN3CCN(c4ccccc4)CC3)cc2)c(F)c1 | > 50 | 0.77 | > 50 | > 50 | 24.5% | –
Cc1ccc(OCCc2ccc(CN3CCN(c4ccccc4)CC3)cc2)cc1 | 1.47 | 10.1 | 5.62 | > 50 | 54.7% | 3.66
c1ccc(N2CCN(Cc3ccc(CCOc4ccc5c(c4)CCCC5)cc3)CC2)cc1 | > 50 | 40.4 | > 50 | > 50 | – | –
O=[N+]([O-])c1ccc(OCCc2ccc(CN3CCN(c4ccccc4)CC3)cc2)cc1 | 9.23 | 8.74 | 8.51 | 3.87 | 50.1% | 3.82
Fc1ccc(OCCc2ccc(CN3CCN(c4ccccc4)CC3)cc2)cc1 | 5.7 | 6.86 | 7.83 | 4.62 | 35.1% | –
COc1ccccc1OCCc1ccc(CN2CCN(c3ccccc3)CC2)cc1 | > 50 | > 50 | > 50 | > 50 | – | –
Cc1ccccc1OCCc1ccc(CN2CCN(c3ccccc3)CC2)cc1 | 15.1 | 29.2 | 34.9 | > 50 | – | –
N#Cc1ccc(OCCc2ccc(CN3CCN(c4ccccc4)CC3)cc2)cc1 | 1.05 | 46.2 | 43.6 | > 50 | 47.2% | 4.22
CC(C)(C)c1ccc(OCCc2ccc(CN3CCN(c4ccccc4)CC3)cc2)cc1 | 4.86 | 28 | 17.9 | 21.1 | – | –
COc1ccccc1N1CCN(CC(O)COc2cccc3ccccc23)CC1 (stereo unspecified) [NAFTOPIDIL] | – | – | – | > 50 | – | –
C[C@]12C=CC3=C4CCC(=O)C=C4CC[C@H]3[C@@H]1CC[C@@]2(C)O | – | – | – | – | inactive | –
N#Cc1ccccc1OCCc1ccc(CN2CCN(c3ccccc3)CC2)cc1 | > 50 | 2.51 | > 50 | > 50 | 32.1% | –
FC(F)(F)c1ccccc1OCCc1ccc(CN2CCN(c3ccccc3)CC2)cc1 | > 50 | 9.43 | 32.2 | > 50 | – | –
